TWEAK-Fn14 inh – inhibitors of TWEAK-Fn14 interaction signaling; TWEAK-stimulated Fn14 reporter cells, luciferase luminescence, 8 h; AID 1159606; 2% of 360,000 active; inhibition, % at 10 µM; in the data active = inhibition above about 50%
XiGFP reactiv – X-chromosome reactivation activator | 0.055% of 360,000 active | AID 743238 | activation, % at 7.58 µM | XiGFP mouse fibroblasts, % GFP-positive cells imaging, 3 d; cells co-treated with 5-aza-dC sensitizer; scaled so ellipticine positive control = 100%;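 active = mean normalized replicate activation at least 10% and every replicate at or above 10%; inconclusive = only one of the two criteria met; inactive = mean below 10% and not all replicates reach 10%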;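 also: 0% = median of on-plate neutral control wells and 100% = ellipticine 6 µM median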
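assay system = SV40-immortalized XiGFP fibroblast cells, line 68-5-11 | buffer or medium = DMEM plus 5-aza-dC sensitizer | doses = single-point pinned compound dosing | times = 3-day compound exposure, then 15 min fixation at room temperature | benchmarks = positive control ellipticine, 6 µM final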
TROY NFkB inh – blocks TROY-dependent signaling in reporter cells; Q293 LMP1-TROYcd NF-kB luciferase reporter, 4 h; inhibition, % at 10 µM; 0.98% of 360,000 active; AID 1347056;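 active = compounds whose plate-normalised and pattern-corrected inhibition of the luciferase reporter signal at the single screening dose is 50% or more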
CaV13 FRET inh – Primary screen for inhibitors of IQ motif and Ca2+-dependent inactivation inhibitor domain binding in CACNA1D, Förster resonance energy transfer in living cells, … | 0.098% of 340,000 active | HEK cells, CFP/YFP FRET ICDI-IQ, plate reader, 10 min; percent FRET-ratio fall versus neutral wells | inhibition, % at 12.3 µM | AID 743397;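 active = mean replicate inhibition of at least 30% and at least 1% of replicates passing that level; inconclusive = only one of the two criteria is met; inactive = neither criterion is met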;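 also: 0% = median of the neutral control wells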
LGR2 antag – Drosophila LGR2 receptor signaling inhibition; HEK293 LGR2, CRE-luciferase, bursicon-stimulated, 4 h; inhibition, % at 9.99 µM; 0.35% of 380,000 active;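 active = drop in luminescence signal, shown as inhibition above about 50% in the replicate tests, limit read from the data, passing the limit was not always enough; inconclusive = probably only some replicates passing the limit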;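 also: agonist challenge used bursicon conditioned medium at about half maximal strength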
* marks the source's active call; other numbers are inactive results; ? = inconclusive; / = no result given; + = active, no number; ! = not active in a repeat. Rows were chosen to be rich in hits. Some 2% of all compounds tested hit in one or more screens of this group.

SMILES | TWEAK-Fn14 inh | XiGFP reactiv | TROY NFkB inh | CaV13 FRET inh | LGR2 antag
Cc1ccc(N=Nc2ccc(O)c3ncccc23)cc1 | -81.1 | 0.7 | -32.8 | -3.0 | /
N#CC1=C(N)N2C(=C(C#N)C1c1ccc(Br)cc1)Nc1ccccc12 (configuration not stated) | / | 0.2 | / | -17.6 | 48.9
Cc1cc(NC(=O)CCN2C(=O)/C(=C/c3ccccc3Cl)SC2=S)no1 | -27.5 | -0.1 | 2.4 | -13.9 | 5.2
Cc1cccc(NC(=S)N=Nc2c(O)n(CN3CCOCC3)c3ccccc23)c1C | 50.3* | 0.7 | -9.8 | -5.3 | 17.1
Cc1noc(C)c1S(=O)(=O)Nc1ccc2c(c1)C(=O)N([C@@H](C)CO)C[C@H](C)[C@H](CN(C)Cc1ccncc1)OCCCC[C@@H](C)O2 | / | -0.1 | / | / | 34.5
COc1ccccc1NC(=O)N1CCN(c2ccccn2)CC1 | 1.6 | 0.0 | -16.1 | -4.8 | -2.5
CCc1nc(SCC(=O)c2ccccc2)c2ccccc2n1 | -68.0 | 0.0 | -31.8 | 39.4* | 5.8
CCN(Cc1ccc2c(c1)OCCO2)C(=O)CSc1nc(C)nc2sc(C)c(C)c12 | 11.4 | 0.1 | 57.6* | -16.3 | 10.1
Cc1nnc(C)c2c(C)n(-c3ccc4ncccc4c3)c(C)c12 | 0.8 | 0.0 | 51.9* | -20.1 | -13.8
Cc1c(NS(=O)(=O)c2cccs2)cccc1-c1nc2cccnc2s1 | -3.0 | 0.7 | -4.3 | -1.6 | -15.4
COc1ccc(C(=O)NCCCCc2ccccc2)cc1 | 2.5 | 2.2 | -40.2 | 8.1 | -21.7
CCOC(=O)CSc1nc2ccccc2c(=O)n1NC(=O)c1ccccc1 | 12.6 | / | -5.3 | -3.4 | /
CC(C)NC(=O)Nc1ccc2c(c1)CC(=O)N([C@H](C)CO)C[C@@H](C)[C@@H](CN(C)C(=O)Nc1ccc(F)cc1)O2 | / | 0.1 | / | / | 10.6
CCOc1ccc2nc(SCCNS(=O)(=O)c3ccccc3)sc2c1 | 54.8* | 0.0 | 20.1 | -4.5 | 15.8
CCS(=O)(=O)N1CC2(CN[C@@H](CO)c3c2c2ccc(OC)cc2n3C)C1 | / | 0.3 | / | / | 1.7
C[C@@H]1CN([C@H](C)CO)C(=O)c2ccccc2-c2ccccc2CO[C@H]1CN(C)C(=O)Nc1ccc(F)cc1 | / | 0.3 | / | / | 25.2
COc1ccc(OC)c(/C=N/Nc2nc(C)cc(=O)[nH]2)c1 | 2.7 | 0.0 | -10.4 | -4.8 | 0.0
C[C@@H]1CN([C@H](C)CO)C(=O)c2cc(C#C[C@@H](C)O)cnc2O[C@H]1CN(C)Cc1ccccn1 | / | -1.1 | / | / | -11.5
COCc1cc(S(=O)c2ccc(Cl)cc2)nc(C)n1 (configuration not stated) | 63.8* | 0.0 | -2.2 | -4.2 | 19.5
CC(Nc1cccc2ccccc12)C(=O)N/N=C/c1ccccn1 (configuration not stated) | 54.9* | / | -4.7 | -8.4 | /
O=c1c(C=NCc2cccnc2)c(C(F)(F)F)[nH]n1-c1nc2ccccc2s1 | 77.3* | 0.0 | 48.4 | -0.3 | 58.4*
COC(=O)c1ccc(-n2c(C)ccc2-c2ccccc2)cc1 | 6.9 | / | -28.1 | -8.1 | -55.9
Cc1ccc(C)c(CSC2=NN3CCCC(=O)N=C3S2)c1 | -6.6 | 18.8* | -35.0 | -6.4 | -0.7
CCN(Cc1ccc2c(c1)OCO2)C(=O)/C=C/c1cccc(Br)c1 | -33.4 | 0.1 | -36.5 | -3.1 | -9.9
Cc1ccc(NC(=O)C2CCCC2)cc1Cl | 2.9 | -0.1 | -13.9 | -4.8 | -36.7
SMILES | TWEAK-Fn14 inh | XiGFP reactiv | TROY NFkB inh | CaV13 FRET inh | LGR2 antag
C/C(=N\OCc1cccc(C(=O)O)c1)c1ccc(Cl)cc1 | -4.4 | 0.0 | -72.7 | -5.1 | 100.3*
Oc1c(N=Nc2ccc(F)cc2)ccc2ccccc12 | 54.4* | 0.0 | 38.4 | -1.6 | 7.4
CCCNC(=O)[C@@H]1[C@@H](CO)[C@@H]2Cn3c(ccc(/C=C/c4ccccc4)c3=O)[C@H]1N2C(=O)c1ccccc1 | / | 0.7 | / | / | -9.6
O=C1c2c(O)ccc(O)c2C(=O)c2c(NCCNCCO)ccc(NCCNCCO)c21 | 93.4*! | -0.2 | 78.1*! | -3.0 | 101.7*
O=C1CSC(c2ccccn2)N1c1ccc(Cl)c(Cl)c1 (configuration not stated) | 107.5* | / | -3.9 | -5.4 | /
O=C(OCCN1C(=O)c2cccc3c(N4CCOCC4)ccc(c23)C1=O)c1ccc(Cl)cc1Cl | 90.3* | 0.0 | 49.5 | -6.5 | -7.5
Cc1sc2nc(SCc3ccc(C(=O)O)cc3)n(Cc3ccco3)c(=O)c2c1C | 38.0 | 0.0 | 60.5* | -5.1 | 24.8
CC(C)NC(=O)Nc1ccc2c(c1)C(=O)N([C@@H](C)CO)C[C@@H](C)[C@H](CN(C)Cc1ccncc1)O2 | / | -0.4 | / | / | 13.0
CN(C)c1ccc(-c2nc3ccccc3n2C)cc1 | 43.2 | / | -3.3 | / | 73.9*
CC(C)[C@H]1C(=O)N[C@@H](c2ccc3c(c2)OCO3)CC=CC[C@@H](C)Oc2ccccc2C(=O)N1C (mixture of isomers) | / | 0.0 | / | / | /
O=C(O)c1ccc(S(=O)(=O)/N=C2\C=C(Nc3ccccc3F)C(=O)c3ccccc32)cc1 | 96.4* | 0.5 | 48.9 | -7.0 | 101.0*
CCn1c2ccccc2c2cc([N+](=O)[O-])ccc21 | -2.2 | 0.0 | -16.0 | -4.7 | -22.6
COc1ccc(Nc2nc3cc(C)ccc3cc2C#N)c(OC)c1 | -4.5 | 0.3 | -3.4 | 6.4 | 6.6
COc1ccc(S(=O)(=O)N[C@@H]2CC[C@H](CC(=O)NCCc3ccncc3)O[C@@H]2CO)cc1 | / | 0.6 | / | / | -7.8
CC(=O)c1ccc(-n2c(CCC(=O)O)ccc2-c2ccccc2)cc1 | 75.8* | -0.1 | 58.5* | -2.1 | -5.8
O=C(Nc1ccc(OC(F)F)c(Cl)c1)C(c1ccccc1)c1ccccc1 | 18.5 | 0.0 | 56.6* | -2.4 | 15.7
CCN1CCN(Cc2ccc(NC(=O)c3cccc(-c4ccc5nc(NC(=O)C6CC6)sc5n4)c3)cc2C(F)(F)F)CC1 | / | 0.6 | / | -6.7 | 76.3*
C[C@@H](O)C#Cc1cnc2c(c1)C(=O)N([C@@H](C)CO)C[C@H](C)[C@@H](CN(C)CC1CCOCC1)O2 | / | -0.8 | / | / | 20.3
COc1cccc2c1C(=O)c1c(O)c3c(c(O)c1C2=O)C[C@@](O)(C(=O)CO)C[C@@H]3O[C@H]1C[C@H](N)[C@@H](O)[C@H](C)O1 | 88.5* | / | -3.3 | / | /
C[C@@H]1CCCCO[C@@H](CN(C)CC2CCCCC2)[C@@H](C)CN([C@H](C)CO)C(=O)c2cc(NC(=O)Cc3ccccc3)ccc2O1 | / | 0.0 | / | / | -8.9
O=c1cc(Nc2ccc3c(c2)OCCO3)[nH]c(=O)n1-c1ccc(Cl)cc1 | 72.1* | 0.9 | 64.1* | -3.5 | 13.7
Cc1noc(C)c1S(=O)(=O)Nc1ccc2c(c1)C(=O)N([C@H](C)CO)C[C@H](C)[C@@H](CN(C)Cc1ccc(C(F)(F)F)cc1)OCCCC[C@H](C)O2 | / | 0.1 | / | / | 24.0
O=C(NCC[C@@H]1CC[C@@H](NC(=O)C2CC2)[C@H](CO)O1)c1ccc(F)cc1 | / | 0.7 | / | / | 7.5

High-throughput results deposited in PubChem by several laboratories.
